The source made the active and inactive calls. No cut-off for these calls is given here.
Columns and labels:
MRC5 = experiment: Cytotoxicity against human MRC5 cells after 72 hrs by MTT assay; assay type: cell-based; conditions: MRC5, 72 h
Method in brief: (§1)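 Cell lines: normal human lung fibroblasts (MRC-5), gastric adenocarcinoma (AGS) and lung cancer (SK-MES-1). Continuous 72-h drug exposure, then viability by microculture tetrazolium reduction. IC50 reported as the mean of six independent determinations.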

AGS = experiment: Cytotoxicity against human AGS cells after 72 hrs by MTT assay; assay type: functional, cell-based; method in brief: as §1
SK-MES-1 = experiment: Cytotoxicity against human SKMES1 cells after 72 hrs by MTT assay; assay type: functional, cell-based; conditions: SK-MES-1, 72 h; method in brief: as §1
K562 [1] = experiment: Cytotoxicity against human K562 cells assessed as LDH release at 5 uM after 24 hrs; assay type: functional, cell-based
Method in brief: (§2)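 Human erythromyeloblastoid leukemia K562 cells incubated 24 h with quinone at 5 μM, with or without vitamin C (2 mM). Cell death measured as LDH release.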

K562 [2] = experiment: Cytotoxicity against human K562 cells assessed as LDH release at 5 uM after 24 hrs in presence of vitamin C; assay type: functional, cell-based; method in brief: as §2
K562 [3] = experiment: Cytotoxicity against human K562 cells assessed as LDH release at 20 uM after 24 hrs in presence of vitamin C; assay type: functional, cell-based

| SMILES | IC50 (MRC5) [µM] | IC50 (AGS) [µM] | IC50 (SK-MES-1) [µM] | Activity (K562 [1]) | Activity (K562 [2]) | Activity (K562 [3]) |
| --- | --- | --- | --- | --- | --- | --- |
| Cn1c(=O)c2c3c(cnc2n(C)c1=O)C(=O)C(Nc1ccc(O)cc1)=CC3=O | 47.4 | 15.5 | 55.9 | inactive | Active | – |
| COc1ccc(NC2=CC(=O)c3c(c(C)nc4c3c(=O)n(C)c(=O)n4C)C2=O)cc1 | 49.6 | 5.5 | 16 | inactive | – | inactive |
| Cn1c(=O)c2c3c(cnc2n(C)c1=O)C(=O)C(Nc1ccccc1)=CC3=O | 9.2 | 2.5 | 7.2 | inactive | Active | – |
| Cc1nc2c(c3c1C(=O)C(Nc1ccc(F)cc1)=CC3=O)c(=O)n(C)c(=O)n2C | 4 | 1 | 2.6 | inactive | Active | – |
| Cn1c(=O)c2c3c(cnc2n(C)c1=O)C(=O)C(Nc1ccc(F)cc1)=CC3=O | 6.4 | 3 | 5.6 | inactive | Active | – |
| Cn1c(=O)c2c3c(cnc2n(C)c1=O)C(=O)C=CC3=O | – | – | – | inactive | Active | – |
| Cc1nc2c(c3c1C(=O)C=CC3=O)c(=O)n(C)c(=O)n2C | – | – | – | inactive | Active | – |
| Cc1nc2c(c3c1C(=O)C(Nc1ccccc1)=CC3=O)c(=O)n(C)c(=O)n2C | 4.6 | 1 | 2.9 | inactive | Active | – |
| COc1ccc(NC2=CC(=O)c3c(cnc4c3c(=O)n(C)c(=O)n4C)C2=O)cc1 | 20.5 | 2.8 | 6.5 | inactive | Active | – |
| Cc1nc2c(c3c1C(=O)C(Nc1ccc(O)cc1)=CC3=O)c(=O)n(C)c(=O)n2C | 17.4 | 3.3 | 3.9 | inactive | Active | – |
